{
  "source": "ChEMBL document CHEMBL4402595",
  "about": "“Discovery of Orally Bioavailable Chromone Derivatives as Potent and Selective BRD4 Inhibitors: Scaffold Hopping, Optimization, and Pharmacological Evaluation” (J Med Chem, 2020)",
  "key": {"Mus musculus [1]": {"test_system": "Mus musculus", "assay": "Antiinflammatory activity in C57BL6/J mouse model of TLR3-induced acute airway inflammation assessed as inhibition of neutrophilic inflammation around small and medium-sized airways at 10 mg/kg, ip pre-treated 1 day before poly(I:C) stimulation followed by compound re-dosing at 10 mg/kg, ip before another poly(I:C) stimulation and measured after 1 day post last poly(I:C) stimulation by …", "format": "functional"}, "[2]": {"biological_target": "Bromodomain-containing protein 4 (Homo sapiens, UniProt O60885)", "assay": "Inhibition of BRD4 in poly(I:C)-stimulated human SAECs TLR3-inducible IL-6 gene expression pre-incubated for 24 hrs before poly(I:C) stimulation for 4 hrs by qRT-PCR analysis"}, "Mus musculus [3]": {"test_system": "Mus musculus", "assay": "(§1) Antiinflammatory activity in C57BL6/J mouse model of TLR3-induced acute airway inflammation assessed as inhibition of elevated IL-6 levels in BALF at 10 mg/kg, po pre-treated 1 day before poly(I:C) stimulation followed by compound re-dosing at 10 mg/kg, po before another poly(I:C) stimulation and measured after 1 day post last poly(I:C) stimulation by cytokine Bio-Plex assay", "format": "functional, organism-based", "outline": "(§2)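 Male C57BL/6J mice, 12 weeks old, 5 per group, dosed 10 mg/kg the day before and again immediately before intranasal poly(I:C) (300 μg in 50 μL PBS). BALF was collected 1 day later by two 1 mL PBS lavages and centrifuged at 800 × g for 5 min at 4 °C. Supernatant cytokines were measured by multiplex bead immunoassay against recombinant standards in triplicate.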"}, "Mus musculus [4]": {"test_system": "Mus musculus", "assay": "as §1, with “elevated KC” for “elevated IL-6”, “mg/kg, ip” for “mg/kg, po”", "format": "functional, organism-based", "outline": "as §2"}, "Mus musculus [5]": {"test_system": "Mus musculus", "assay": "as §1, with “elevated neutrophils” for “elevated IL-6 levels”, “mg/kg, ip” for “mg/kg, po”, “stimulation” for “stimulation by cytokine Bio-Plex assay”", "format": "functional, organism-based", "outline": "(§3)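 Male C57BL/6J mice, 12 weeks old, 5 per group, dosed 10 mg/kg one day before and again immediately before intranasal poly(I:C) (300 μg/50 μL PBS). BALF was collected 1 day later. Total viable cells were counted by trypan blue with a hemocytometer. Neutrophils were counted as a differential of 300 cells on Wright-Giemsa stained cytospins.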"}, "Mus musculus [6]": {"test_system": "Mus musculus", "assay": "as §1, with “elevated CIG5 gene expression” for “elevated IL-6 levels”, “in lung” for “in BALF”, “mg/kg, ip” for “mg/kg, po”, “stimulation” for “stimulation by cytokine Bio-Plex assay”", "format": "functional, organism-based", "outline": "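Male C57BL/6J mice, 12 weeks old, 5 per group, dosed 10 mg/kg one day before challenge and again immediately before intranasal poly(I:C) (300 μg in 50 μL PBS). Controls were vehicle alone and poly(I:C) alone. Lungs were taken 1 day later. Gene expression in lung tissue was measured by qRT-PCR, normalized to PPIA.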"}, "Mus musculus [7]": {"test_system": "Mus musculus", "assay": "as §1, with “neutrophils” for “IL-6 levels”, “stimulation” for “stimulation by cytokine Bio-Plex assay”", "format": "functional, organism-based", "outline": "as §3"}, "Mus musculus [8]": {"test_system": "Mus musculus", "assay": "as §1, with “total cells” for “IL-6 levels”, “stimulation” for “stimulation by cytokine Bio-Plex assay”", "format": "functional, organism-based", "outline": "as §3"}, "CYP2B6": {"biological_target": "T1, CYP2B6 (Homo sapiens, UniProt P20813)", "T1 sequence (P20813 whole entry)": "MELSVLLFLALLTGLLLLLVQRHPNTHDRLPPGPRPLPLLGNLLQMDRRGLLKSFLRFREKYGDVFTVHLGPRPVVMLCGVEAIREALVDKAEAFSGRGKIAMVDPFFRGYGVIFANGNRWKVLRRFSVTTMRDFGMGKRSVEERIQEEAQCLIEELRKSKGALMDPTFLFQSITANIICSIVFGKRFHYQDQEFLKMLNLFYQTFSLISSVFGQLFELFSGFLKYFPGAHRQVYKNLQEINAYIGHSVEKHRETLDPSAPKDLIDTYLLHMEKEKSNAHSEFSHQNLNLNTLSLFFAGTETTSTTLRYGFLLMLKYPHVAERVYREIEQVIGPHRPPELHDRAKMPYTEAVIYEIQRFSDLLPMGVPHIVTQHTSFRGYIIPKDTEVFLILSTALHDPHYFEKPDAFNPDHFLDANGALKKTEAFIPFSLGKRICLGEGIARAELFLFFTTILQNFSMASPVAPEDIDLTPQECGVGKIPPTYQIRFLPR", "assay": "Inhibition of CYP2B6 (unknown origin) at 10 uM relative to control", "format": "ADME"}, "CYP1A2": {"biological_target": "T2, CYP1A2 (Homo sapiens, UniProt P05177)", "T2 sequence (P05177 whole entry)": "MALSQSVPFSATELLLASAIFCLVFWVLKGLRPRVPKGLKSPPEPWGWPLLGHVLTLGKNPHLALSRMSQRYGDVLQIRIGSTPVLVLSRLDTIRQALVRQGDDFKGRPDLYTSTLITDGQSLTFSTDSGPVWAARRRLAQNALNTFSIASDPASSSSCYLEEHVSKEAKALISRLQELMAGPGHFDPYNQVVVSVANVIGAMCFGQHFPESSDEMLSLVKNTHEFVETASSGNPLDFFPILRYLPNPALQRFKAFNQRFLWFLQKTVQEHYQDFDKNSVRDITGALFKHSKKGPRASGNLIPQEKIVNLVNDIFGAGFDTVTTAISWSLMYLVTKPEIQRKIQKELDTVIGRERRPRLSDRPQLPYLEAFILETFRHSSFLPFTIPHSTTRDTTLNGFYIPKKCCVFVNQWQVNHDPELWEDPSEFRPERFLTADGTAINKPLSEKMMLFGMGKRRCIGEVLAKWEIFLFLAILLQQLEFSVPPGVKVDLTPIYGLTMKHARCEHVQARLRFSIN", "assay": "Inhibition of CYP1A2 (unknown origin) at 10 uM relative to control", "format": "ADME"}, "CYP3A4": {"biological_target": "CYP3A4 (Homo sapiens, UniProt P08684)", "sequence (P08684 whole entry)": "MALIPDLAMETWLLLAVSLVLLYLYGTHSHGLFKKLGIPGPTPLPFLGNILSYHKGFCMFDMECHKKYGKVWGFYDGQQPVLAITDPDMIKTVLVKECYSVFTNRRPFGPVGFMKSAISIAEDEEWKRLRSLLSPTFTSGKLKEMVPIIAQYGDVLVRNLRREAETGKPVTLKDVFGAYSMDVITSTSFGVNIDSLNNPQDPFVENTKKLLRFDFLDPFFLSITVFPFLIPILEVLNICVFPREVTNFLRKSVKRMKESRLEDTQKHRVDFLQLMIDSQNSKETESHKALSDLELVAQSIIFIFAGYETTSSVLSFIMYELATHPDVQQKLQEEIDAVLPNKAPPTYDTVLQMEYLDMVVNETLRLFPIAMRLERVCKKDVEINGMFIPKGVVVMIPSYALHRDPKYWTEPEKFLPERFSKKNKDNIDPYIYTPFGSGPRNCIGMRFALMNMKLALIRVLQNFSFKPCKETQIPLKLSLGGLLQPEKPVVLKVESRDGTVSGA", "assay": "Inhibition of CYP3A4 (unknown origin) at 10 uM using testosterone substrate relative to control", "format": "ADME", "conditions": "probe testosterone", "outline": "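The CYP3A4 assay was run with midazolam or with testosterone as substrate.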"}, "CYP2C8": {"biological_target": "T3, CYP2C8 (Homo sapiens, UniProt P10632)", "T3 sequence (P10632 whole entry)": "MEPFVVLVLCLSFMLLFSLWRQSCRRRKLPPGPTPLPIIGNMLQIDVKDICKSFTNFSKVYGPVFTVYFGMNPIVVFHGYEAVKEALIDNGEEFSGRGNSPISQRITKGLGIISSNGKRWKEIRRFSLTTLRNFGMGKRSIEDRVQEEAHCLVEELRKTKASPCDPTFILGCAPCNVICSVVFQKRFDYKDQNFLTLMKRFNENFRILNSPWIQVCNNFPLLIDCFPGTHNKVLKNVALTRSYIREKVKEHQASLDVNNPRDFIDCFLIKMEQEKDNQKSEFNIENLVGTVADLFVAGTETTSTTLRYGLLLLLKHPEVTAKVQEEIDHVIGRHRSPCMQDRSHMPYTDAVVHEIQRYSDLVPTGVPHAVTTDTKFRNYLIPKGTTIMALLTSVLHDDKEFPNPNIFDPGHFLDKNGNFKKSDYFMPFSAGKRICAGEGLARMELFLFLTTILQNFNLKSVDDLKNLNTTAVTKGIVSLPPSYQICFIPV", "assay": "Inhibition of CYP2C8 (unknown origin) at 10 uM relative to control", "format": "ADME"}, "CYP2D6": {"biological_target": "CYP2D6 (Homo sapiens, UniProt P10635)", "sequence (P10635 whole entry)": "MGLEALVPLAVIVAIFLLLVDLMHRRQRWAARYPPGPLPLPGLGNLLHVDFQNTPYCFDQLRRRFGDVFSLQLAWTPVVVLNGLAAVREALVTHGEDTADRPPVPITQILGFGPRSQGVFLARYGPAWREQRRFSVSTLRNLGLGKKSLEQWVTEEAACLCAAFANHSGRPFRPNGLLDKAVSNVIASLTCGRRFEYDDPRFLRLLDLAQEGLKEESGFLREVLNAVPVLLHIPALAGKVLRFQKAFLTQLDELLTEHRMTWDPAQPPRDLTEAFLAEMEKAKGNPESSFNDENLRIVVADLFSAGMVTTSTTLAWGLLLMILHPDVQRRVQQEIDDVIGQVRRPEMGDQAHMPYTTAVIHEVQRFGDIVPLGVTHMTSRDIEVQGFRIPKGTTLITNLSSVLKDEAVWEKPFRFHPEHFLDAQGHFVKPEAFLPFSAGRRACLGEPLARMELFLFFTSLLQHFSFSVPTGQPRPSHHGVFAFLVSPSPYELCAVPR", "assay": "Inhibition of CYP2D6 (unknown origin) at 10 uM relative to control", "format": "ADME"}, "[9]": {"assay": "Unbound fraction in human plasma at 2 uM", "format": "ADME, cell-free"}},
  "note": "Activity calls are given as the source filed them. The calls are words filed in the database; no cut-off is given here.",
  "data": [
    {"smiles": "COc1cc(OC)c2c(=O)cc(-c3cc(C)c(OC[C@H](O)CN4CCCCC4)c(C)c3)oc2c1", "values": [
      {"measurement": "inhibition in vivo at 10 mg/kg", "setting": "Mus musculus [1]", "value": 100, "unit": "%"},
      {"measurement": "IC50", "setting": "[2]", "value": 1.1, "unit": "µM"},
      {"measurement": "inhibition", "setting": "Mus musculus [3]", "value": "Active"},
      {"measurement": "inhibition", "setting": "Mus musculus [4]", "value": "Active"},
      {"measurement": "inhibition", "setting": "Mus musculus [5]", "value": "Active"},
      {"measurement": "inhibition", "setting": "Mus musculus [6]", "value": "Active"},
      {"measurement": "inhibition", "setting": "Mus musculus [7]", "value": "Active"},
      {"measurement": "inhibition", "setting": "Mus musculus [8]", "value": "Active"}
    ]},
    {"smiles": "COc1cc(OC)c2c(=O)cc(-c3cc(C)c(OC[C@H](O)CN4CCN(C)CC4)c(C)c3)oc2c1", "values": [
      {"measurement": "inhibition in vivo at 10 mg/kg", "setting": "Mus musculus [1]", "value": 100, "unit": "%"},
      {"measurement": "inhibition at 10 µM", "setting": "CYP2B6", "value": 27, "unit": "%"},
      {"measurement": "inhibition at 10 µM", "setting": "CYP1A2", "value": 0, "unit": "%"},
      {"measurement": "inhibition at 10 µM", "setting": "CYP3A4", "value": 8.2, "unit": "%"},
      {"measurement": "inhibition", "setting": "Mus musculus [3]", "value": "Active"},
      {"measurement": "inhibition at 10 µM", "setting": "CYP2C8", "value": 17, "unit": "%"},
      {"measurement": "inhibition", "setting": "Mus musculus [4]", "value": "Active"},
      {"measurement": "inhibition", "setting": "Mus musculus [5]", "value": "Active"},
      {"measurement": "inhibition at 10 µM", "setting": "CYP2D6", "value": 0, "unit": "%"},
      {"measurement": "inhibition", "setting": "Mus musculus [6]", "value": "Active"},
      {"measurement": "inhibition", "setting": "Mus musculus [7]", "value": "Active"},
      {"measurement": "inhibition", "setting": "Mus musculus [8]", "value": "Active"},
      {"measurement": "Fu", "setting": "[9]", "value": 17, "unit": "%"}
    ]}
  ]
}
